# High-throughput results deposited in PubChem BioAssay by several laboratories.
# Compounds with a hit are over-represented: about 4% of the library has one in this group of screens.
# hiPSC survival: enhancers of single-cell hiPSC survival, primary screen, ATPlite luminescence; 100% = ROCK inhibitor wells, 0% = DMSO; AID 602274, 2012; survival enhancement, % at 20 µM; hit rate 0.044% among 360,000; in the data active = survival enhancement above about 18%;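 also: cells exposed to compounds for 16 hours before the ATP read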
# NR3A LBD binder: binders of NR3A ligand-binding domain, primary screen, biophysical, differential scanning fluorimetry, uHTS; Glutamate receptor ionotropic, NMDA 3A (GRIN3A) ligand-binding domain; hit rate 2.5% among 340,000; Tm shift relative to glycine control, % at 25 µM; NR3A LBD differential scanning fluorimetry, Tm shift; 0% = protein alone, 100% = glycine-bound protein;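 active = melting temperature shift of at least 10% of the positive control shift, at one fixed dose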
# Arr AP2 block: inhibitors of beta-arrestin/AP2 binding, primary screen, biochemical, GPCR trafficking, flow cytometry; beta-arrestin 1 C-terminal peptide binding to AP2 beta2-adaptin appendage (human); FITC-arrestin peptide / GST-AP2 beads; AP2 beta2 appendage carries R879A mutation; inhibition, % at 10 µM; hit rate 0.31% among 340,000; AID 504490, 2011;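 active = inhibition above a set limit, near 3 SD of compounds lacking own fluorescence, cut at about 54% in these data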;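 also: plate controls were DMSO wells for no effect and 5 µM unlabelled arrestin peptide for full effect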
#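 system = GST-tagged AP2 beta2-adaptin appendage (R879A) on 4 µm glutathione beads | reagent = FITC-labelled arrestin peptide probe, 50 nM final | schedule = compound with beads 12 min RT, then probe 1 h RT | signal = HyperCyt-sampled flow cytometry, FL1 channel, ex 488/em 535 nm | read-out = percent response from loss of bead-bound FITC fluorescence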
# FAS-TE inh: FAS thioesterase domain inhibitors, primary screen, biochemical, fluorescence intensity, uHTS; Fatty acid synthase (Homo sapiens), P49327; recombinant FAS-TE, OMFH fluorogenic substrate, fluorescence endpoint; inhibition, % at 15 µM; hit rate 0.67% among 360,000;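 active = compounds whose normalised, plate-corrected inhibition of enzyme fluorescence in the single-dose primary screen is 50% or more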;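 also: 0% = DMSO with enzyme and 100% = substrate without enzyme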
# SENP1 inh: human SENP1 catalytic domain inhibitors, primary screen, biochemical, FRET, uHTS | recombinant SENP1 catalytic domain, CyPet-SUMO1-YPet FRET cleavage | Sentrin-specific protease 1 (Homo sapiens), Q9P0U3 | inhibition, % at 10 µM | AID 624204, 2012 | hit rate 0.21% among 360,000;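 active = inhibition at least 30% at 10 µM, raw YFP signal under a set limit, fluorescence ratio 0.5 to 1.5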;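 also: 0% = enzyme with DMSO and 100% = no enzyme wells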
#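 Material: hSENP1 catalytic domain, recombinant; medium: Tris pH 8 with BME, BSA, NP40 and catalase; compound: single concentration of 10 µM compound, 0.5% DMSO final; technique: FRET read of cyan and yellow fluorescence; timing: 50 min enzyme reaction, room temperature, light-protected; reagent: SFCypet-SUMO1-SFYpet substrate at 25 nM; control set: no-enzyme low, enzyme-DMSO high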
# Cardio protect: cardioprotection against H2O2-induced cell death, primary screen, uHTS, H9c2 cells, ATPLite luminescence. H9c2 cardiomyocytes, H2O2 injury protection, 2 h. protection from H2O2 cell death, % at 20 µM. hit rate 0.63% among 360,000;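 active = compounds giving at least 50% protection of heart cells from peroxide-induced death in the single-dose screen, raw or plate-pattern-corrected value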;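 also: 0% = DMSO wells with peroxide and 100% = DMSO wells without peroxide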
# * hit, by the source's call; / = no result given.
SMILES,hiPSC survival,NR3A LBD binder,Arr AP2 block,FAS-TE inh,SENP1 inh,Cardio protect
O=C(c1cccc(S(=O)(=O)NCc2ccccc2)c1)N1CCN(c2ccc(F)cc2)CC1,2,2,8,9,0,-2
C=CCN1CCOc2ccc(C)cc2S1(=O)=O,0,10*,-8,-3,2,5
COC(=O)C1=C(C)OC(N)=C(C#N)C1c1cccnc1 (configuration not stated),-2,1,7,-3,-1,-1
O=C(OCc1ccccc1F)c1cc([N+](=O)[O-])ccc1N1CCOCC1,1,1,37,32,0,-4
COc1ccc(C(=O)N2CCCC(Nc3ccc(F)cc3)C2)c(OC)c1 (configuration not stated),0,13*,41,-6,0,1
O=C(COC(=O)c1ccc(O)cc1O)Nc1cc(-c2ccccc2)nn1-c1ccccc1,0,25*,40,14,-14,9
O=c1cccc(-c2ccc3ccccc3c2)o1,/,/,/,/,1,/
COc1ccc(/C(N)=N/OC(=O)c2ccc(Br)o2)cc1,3,14*,20,2,1,-6
COc1ccc(N(C)S(=O)(=O)c2cccc(C(=O)Nc3ccc(-n4cnnn4)cc3)c2)cc1,3,26*,-9,15,3,-5
COc1ccc(OC)c(NC(=O)CN2C(=O)C(=O)N(Cc3ccccc3)C2=O)c1,0,0,-20,-7,5,-3
O=C(Nc1cccc(Cl)c1)Nc1nnc(-c2ccncc2)s1,4,27*,-1,4,-170,-18
Cc1c(C(c2cccc([N+](=O)[O-])c2O)c2c(C)n(C)n(-c3ccccc3)c2=O)c(=O)n(-c2ccccc2)n1C,3,3,3,-4,2,1
O=C(CSc1ncccn1)N(Cc1cccnc1)C(CCc1ccccc1)c1nc2ccccc2[nH]1 (configuration not stated),-1,/,/,-3,-4,8
CCC(=O)N1CCC1(C)C(=O)Nc1ccc(OC(F)F)cc1 (configuration not stated),6,/,/,-2,2,1
COc1cccc(NC(=O)CN2CCC(NC(=O)c3ccccc3C)CC2)c1,-2,/,/,-2,-1,6
COc1ccc([C@H]2CN(c3ccc(OC)cc3)C(=O)[C@@H]2CC(=O)Nc2ccccc2)cc1,-1,/,/,11,-2,6
O=C(O)c1cccc(S(=O)(=O)N2CCc3ccccc3C2)c1,0,0,13,-2,0,4
O=C(NCc1ccccc1)c1cc(C2CCCN(C(=O)c3ccccc3)C2)on1 (configuration not stated),0,/,/,-9,1,-3
CCOc1ccc(CCN2C(=S)N([C@@H](CC(C)C)CN3CCCC3CN3C(=S)NC[C@@H]3Cc3ccc(O)cc3)C[C@@H]2CC(C)C)cc1 (some centres not stated),-3,12*,-5,-99,2,-20
COc1ccccc1NC(=O)Nc1nc2ccc(S(N)(=O)=O)cc2s1,0,20*,16,-4,-6,3
O=C(COc1ccc(Cl)cc1)OCc1ccc(Cl)cc1,3,-1,5,32,4,1
CC(=O)Oc1ccc(-c2csc(Nc3ccc(Cl)cn3)n2)cc1,0,32*,-7,2,1,-9
COc1ccc(CNC(=O)NCCc2c[nH]c3ccccc23)cc1,0,-6,1,0,-1,-6
C=CCOc1ccc(/C=C/C(=O)Nc2ccc(C(=O)NC)cc2)cc1,-3,24*,-33,-19,0,7
O=C1OCCN1C(=O)[C@H]1[C@H](c2ccc(Cl)cc2)C(c2ccccc2)=NN1c1ccccc1,-1,6,0,50,-54,26
SMILES,hiPSC survival,NR3A LBD binder,Arr AP2 block,FAS-TE inh,SENP1 inh,Cardio protect
COc1ccc(CCN(Cc2nc(-c3ccccc3)no2)Cc2nc(-c3ccccc3)no2)cc1OC,5,16*,5,24,4,-7
CN1C[C@@H]2[C@@H]3C(=O)N(C)C(=O)[C@@H]3[C@](C)(C1=O)N2C(=O)c1ccc(F)cc1,0,10*,-6,-8,-2,-1
COC(=O)c1ccc(NC(=O)C(=O)N2CCN(C(=S)Nc3ccc(C)cc3)CC2)cc1,-1,11*,-4,1,4,-3
CC(C)=CCc1c(O)ccc2c1OC(c1ccc(O)c(O)c1)CC2=O (configuration not stated),-2,-4,1,-2,-8,54*
NC(=O)c1ccsc1NC(=O)COC(=O)Cc1cccc2ccccc12,0,24*,-8,13,-1,-26
COCCCn1cnc2c(c1=O)c1nc3ccccc3nc1n2-c1ccccc1,5,0,4,1,-36,5
Cc1cc(C)c2nc(NNC(=O)c3cc(-c4cccs4)nc4ccccc34)sc2c1,1,-3,6,10,-32,56*
COC(=O)c1sc(NC(=O)CC(C)C)c(C(=O)OC)c1C,1,21*,8,12,4,-6
CCC(=O)Nc1ccc(-c2ccc(N3CCC(C)CC3)nn2)cc1,0,0,-7,4,-1,-3
O=C(Nc1nc(-c2ccccn2)cs1)c1ccc(-c2ccccc2F)o1,0,12*,1,18,-25,58*
Cc1cccc(C(=O)O/N=C(\N)c2ccc(Br)cc2)c1,0,9,-3,3,3,-16
O=C(Nc1cccnc1)c1noc2c1CCCC2,-3,11*,-9,-7,-2,2
CCC1CCCCN1C(=O)CCNS(=O)(=O)c1ccc2c(c1)oc(=O)n2C (configuration not stated),0,0,17,-4,3,-3
CC(=O)c1ccc(NC(=O)c2ccc(C)c(Br)c2)cc1,-1,28*,-1,6,2,-4
CCCn1c(NC(=O)c2ccccc2)nc2ccccc21,1,-4,4,5,-3,52*
CCCCOc1ccc(/C=C/C(=O)Nc2ccc([N+](=O)[O-])cc2C)cc1,2,-9,4,2,-2,0
Cc1ncc(CO)c(/C=N/Nc2ccc(C(F)(F)F)cn2)c1O,5,27*,2,-1,-21,42
